Experimental data published in article PMC12799515 (Journal of Orthopaedic Translation, 2025).

Experiments:
[1] = no reference given; cited from earlier work
ANT1 in inTPCs = assay: ANT1/Slc25a4 expression in inTPCs; assay type: cell-based, C57BL/6 J mice; details: two days osteogenic induction, 1 μM CCCP
Outline: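 Mouse tendon cells under 2 days of osteogenic induction were transfected with 100 nM Slc25a4 siRNA or control siRNA (RNAiMAX) for 2 days, with 1 μM test compound added on day 2. ANT1 protein was measured by western blot (RIPA lysis with protease/phosphatase inhibitors, 100 °C 10 min, SDS-PAGE, PVDF, 5% milk block, ECL, band densitometry). Slc25a4 mRNA was measured by SYBR qRT–PCR against Gapdh (2−ΔΔCt).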

[2] = tested on: OCN, RUNX2, ALP in inTPCs; assay: Western blotting of osteogenic-related proteins in inTPCs; assay type: cell-based, C57BL/6 J mice; details: for protein expression of OCN, RUNX2, ALP: 1 μM CCCP or 5 μM CsA, three stimulation cycles in ODM, vs vehicle
Outline: (§1)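 Mouse tendon cells were treated in one of two ways: three 4-day cycles (2 days ODM with test compound or solvent, then 2 days plain ODM), or 2 days of osteogenic induction with 100 nM Slc25a4 siRNA (RNAiMAX) ±1 μM test compound added on day 2. Proteins were extracted in RIPA with protease/phosphatase inhibitors, heated to 100 °C for 10 min, separated by SDS-PAGE, transferred to PVDF, blocked with 5% milk and detected by ECL. Bands were quantified by densitometry.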

[3] = tested on: mitophagy-related genes Pink1, Prkn, LC3b, p62 in inTPCs; assay: qRT–PCR of mitophagy-related genes in inTPCs; assay type: cell-based, C57BL/6 J mice; details: 1 μM CCCP or 5 μM CsA, three stimulation cycles in ODM, vs vehicle
Outline: (§2)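 Mouse tendon cells (passage 3–4) received three 4-day cycles: 2 days of ODM containing test compound or equal-volume solvent, then 2 days of plain ODM. Transcripts were measured by SYBR Green qRT–PCR, normalised to Gapdh, with relative expression calculated by the 2−ΔΔCt method.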

inTPCs [4] = assay: Cell viability; assay type: cell-based, C57BL/6 J mice; details: 1 μM CCCP or 5 μM CsA, 48 h
Outline: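 Mouse tendon cells (passage 3–4) were seeded in 96-well plates and exposed to test compound at varying concentrations (0, 0.1, 0.5, 1, 5, 10 μM for the inhibitor) for 48 h. They were then incubated with 10% CCK-8 at 37 °C for 1 h, and absorbance was read at 450 nm to calculate viability.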

inTPCs [5] = assay: Apoptosis; assay type: cell-based, C57BL/6 J mice; details: 1 μM CCCP or 5 μM CsA
[6] = tested on: PINK1, Parkin, LC3BⅡ, p62 in inTPCs; assay: Western blotting of mitophagy-related proteins in inTPCs; assay type: cell-based, C57BL/6 J mice
Outline: as §1

inTPCs [7] = assay: ALP and ARS staining of inTPCs; assay type: cell-based, C57BL/6 J mice; details: 1 μM CCCP or 5 μM CsA, vs vehicle; for ARS staining: four stimulation cycles; for ALP staining: three stimulation cycles
Outline: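 Mouse tendon cells were digested with collagenase, grown in low-glucose DMEM/15% FBS and used at passage 3–4. Each cycle was 2 days of ODM (high-glucose DMEM, 10−8 M dexamethasone, 50 μg/mL vitamin C, 10 mM β-glycerol phosphate, 10% FBS) with test compound or solvent, then 2 days of plain ODM. ALP: 3 cycles, 4% PFA 30 min, BCIP/NBT stain. ARS: 4 cycles, kit fixative 20 min. Positive ratio quantified by image analysis.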

[8] = tested on: osteogenic-related genes Ocn, Runx2, Alpl in inTPCs; assay: qRT–PCR of osteogenic-related genes in inTPCs; assay type: cell-based, C57BL/6 J mice; details: 1 μM CCCP or 5 μM CsA, three stimulation cycles in ODM, vs vehicle
Outline: as §2

mitophagy = details: cited from earlier work
[9] = two days osteogenic induction, 100 nM si-Slc25a4 two days, or 1 μM CCCP
[10] = 1 μM CCCP or 5 μM CsA, three stimulation cycles in ODM, vs vehicle

In the case of `CO[C@H](C/C=C\C=C\CC/C=C/C[C@H](C)/C=C/C(=C\C(=O)O)CC(=O)O)/C(C)=C\C=C(/C)C(=O)O` [BKA, bongkrekic acid], the “toxicity of ANT1 inhibitors” value [1] is listed as “toxic agents unsuitable for clinical use”.

For `C=C1[C@@H]2CC[C@H]3[C@]4(C)C[C@H](O[C@@H]5O[C@H](CO)[C@@H](OS(=O)(=O)O)[C@H](OS(=O)(=O)O)[C@H]5OC(=O)CC(C)C)CC(C(=O)O)(C(=O)O)[C@H]4CC[C@]3(C2)[C@H]1O` [CATR, carboxyatractyloside], the “toxicity of ANT1 inhibitors” value [1] is listed as “toxic agents unsuitable for clinical use”.

In the case of `N#CC(C#N)=NNc1cccc(Cl)c1` [CCCP, carbonyl cyanide 3-chlorophenylhydrazone], the ANT1 protein expression (ANT1 in inTPCs) is reported as “did not affect ANT1 expression”, the “protein expression of OCN, RUNX2, ALP” value [2] is reported as “upregulated” and the “protein expression of RUNX2, ALP” value [2, 9] is reported as “promoted”. For the same molecule, the “gene expression of Pink1, Prkn, LC3b” value [3] was “increased”, the p62 gene expression [3] was “suppressed” and the “cell viability (poisoning)” value (inTPCs [4]) was “did not cause poisoning”. The apoptosis (inTPCs [5]) was “did not cause poisoning (Fig. 3A and B) or apoptosis”, the p62 protein expression [6, 10] was “p62 suppression” and the “protein expression of PINK1, Parkin, LC3BⅡ” value (shortened to “protein expression of PINK1”) [6, 10] was “upregulated”. For the same molecule, the p62 protein expression [6, 9] was “suppressed”, the “protein expression of PINK1” value [6, 9] was “promoted” and the ARS staining (inTPCs [7]) was “increased”. The ALP staining (inTPCs [7]) was “increased” and the “gene expression of Ocn, Runx2, Alpl” value [8] was “increased”.

In the case of `OC1c2cc3ccc4cccc5ccc(c2C2OC2C1O)c3c45` (stereo not shown) [benzo(a)pyrene-7,8-dihydrodiol-9, 10-epoxide], the mitophagy (mitophagy) is given as “suppressed”.

With cyclosporin A [CsA] the “protein expression of OCN, RUNX2, ALP” value [2] was “downregulated”, the “gene expression of Pink1, Prkn, LC3b” value [3] was “suppressed” and the p62 gene expression [3] was “promoted”. For the same molecule, the p62 protein expression [6, 10] was “p62 accumulation”, the “protein expression of PINK1” value [6, 10] was “downregulated” and the ARS staining (inTPCs [7]) was “reduced”. For the same molecule, the ALP staining (inTPCs [7]) was “reduced” and the “gene expression of Ocn, Runx2, Alpl” value [8] was “suppressed”.
